The text below walks through data of ChEMBL document CHEMBL4765409, “Synthesis and biological evaluation of geniposide derivatives as potent and selective PTPlB inhibitors” (Eur J Med Chem, 2020).

The target of assay [1] is T1, Tyrosine-protein phosphatase non-receptor type 1 (Homo sapiens, UniProt P18031).
T1 sequence (P18031 whole entry): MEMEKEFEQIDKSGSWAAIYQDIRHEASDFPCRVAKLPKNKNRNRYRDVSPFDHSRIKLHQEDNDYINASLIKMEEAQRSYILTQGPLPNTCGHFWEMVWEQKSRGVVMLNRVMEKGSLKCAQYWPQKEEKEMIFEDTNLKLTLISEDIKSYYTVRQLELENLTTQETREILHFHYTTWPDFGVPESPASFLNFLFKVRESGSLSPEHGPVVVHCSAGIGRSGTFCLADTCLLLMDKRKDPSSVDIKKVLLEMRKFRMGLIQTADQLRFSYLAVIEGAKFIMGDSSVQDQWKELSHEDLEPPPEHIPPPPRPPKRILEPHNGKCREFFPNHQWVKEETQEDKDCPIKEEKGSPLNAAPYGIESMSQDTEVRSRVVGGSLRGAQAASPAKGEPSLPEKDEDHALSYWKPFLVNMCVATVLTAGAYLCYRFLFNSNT
Description: Inhibition of recombinant human PTP1B using pNPP as substrate measured after 30 mins. Summed up:
(§1)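 75 nM recombinant enzyme (PTP1B, TCPTP or SHP2) with 2.5 mM pNPP in 10 mM Tris, 25 mM NaCl, 1 mM EDTA, pH 7.1; compounds added from DMSO. Reaction run 30 min at room temperature, stopped with 2.0 N NaOH, pNP read at 405 nm. Sodium vanadate as positive control. IC50 from enzyme progress curves; means of triplicates, repeated twice.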

For assay [2], the target named is T2, Tyrosine-protein phosphatase non-receptor type 2 (Homo sapiens, UniProt P17706).
T2 sequence (P17706 whole entry): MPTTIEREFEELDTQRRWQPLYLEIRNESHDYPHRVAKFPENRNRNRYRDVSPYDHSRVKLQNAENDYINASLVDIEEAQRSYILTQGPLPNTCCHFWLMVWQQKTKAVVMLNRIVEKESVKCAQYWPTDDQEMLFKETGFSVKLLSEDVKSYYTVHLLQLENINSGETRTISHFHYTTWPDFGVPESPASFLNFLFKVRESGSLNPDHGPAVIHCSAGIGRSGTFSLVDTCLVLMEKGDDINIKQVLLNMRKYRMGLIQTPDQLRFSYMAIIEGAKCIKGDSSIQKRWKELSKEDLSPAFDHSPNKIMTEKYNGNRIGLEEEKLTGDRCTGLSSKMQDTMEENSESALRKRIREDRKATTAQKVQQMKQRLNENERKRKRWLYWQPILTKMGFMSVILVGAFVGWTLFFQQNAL
As to the kind of experiment: Inhibition of recombinant human TCPTP using pNPP as substrate measured after 30 mins. A digest of the protocol: as §1

Assay [3] concerns the target T3, Tyrosine-protein phosphatase non-receptor type 11 (Homo sapiens, UniProt Q06124).
T3 sequence (Q06124 whole entry): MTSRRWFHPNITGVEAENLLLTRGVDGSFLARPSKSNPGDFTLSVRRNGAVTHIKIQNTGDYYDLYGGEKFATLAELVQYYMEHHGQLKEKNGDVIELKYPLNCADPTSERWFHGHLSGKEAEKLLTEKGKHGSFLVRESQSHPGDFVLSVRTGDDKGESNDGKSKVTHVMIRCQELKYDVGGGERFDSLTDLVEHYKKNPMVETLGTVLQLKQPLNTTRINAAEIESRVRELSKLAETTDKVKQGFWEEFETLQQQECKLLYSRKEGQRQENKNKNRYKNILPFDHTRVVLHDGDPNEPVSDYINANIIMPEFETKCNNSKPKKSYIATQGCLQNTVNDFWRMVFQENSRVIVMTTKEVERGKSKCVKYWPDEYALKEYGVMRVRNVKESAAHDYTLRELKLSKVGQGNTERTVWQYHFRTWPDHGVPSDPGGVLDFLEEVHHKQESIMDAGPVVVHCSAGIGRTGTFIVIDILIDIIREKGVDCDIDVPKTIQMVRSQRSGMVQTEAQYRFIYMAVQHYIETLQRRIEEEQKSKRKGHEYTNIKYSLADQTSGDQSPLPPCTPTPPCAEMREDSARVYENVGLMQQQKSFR
Description: Inhibition of recombinant SHP2 (unknown origin) using pNPP as substrate measured after 30 mins. Summed up: as §1

For assay [4], the target named is T1, Tyrosine-protein phosphatase non-receptor type 1. As to the kind of experiment: Inhibition of recombinant human PTP1B (1 to 322 residues) expressed in Escherichia coli using IR5 (1142 to 1153, pY1146) as substrate by malachite green dye based colorimetric assay.

As for `O=C1C[C@@H](O[C@@H]2O[C@H](CO)[C@@H](O)[C@H](O)[C@H]2O)CO1`, the IC50 in assay [1] was 5.8 µM; in assay [2] it was above 50 µM; in assay [3] it was above 50 µM; in assay [4] it was 5.14 µM.
